Laboratory results taken from PubChem BioAssay AID602169 (The Scripps Research Institute Molecular Screening Center, 2012).
Activity calls are given as the source filed them.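 Rule for the calls: active = luciferase reporter signal inhibited by 20% or more; inactive = inhibition below 20%.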

System: BG1Luc4E2 ER-luciferase reporter inhibition, 24 h
Test: suppression of estradiol-induced ERE reporter expression – BG1Luc4E2 ovarian carcinoma cells, luminescence, counter-screen for AHR activator project, late-stage follow-up (AID 602169)
Details: at 10 µM; hits give high values
In short: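 Times: 5-day estrogen depletion, then 24 h compound exposure at 37 °C. Assay system: BG1Luc4E2 ovarian carcinoma ERE-luciferase reporter cells. Replicates: triplicates. Compound dosing: single dose of 10 µM per compound. Detection: luciferase luminescence after lysis. Buffer or medium: phenol red-free DMEM, charcoal-stripped serum.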

Compound	inhibition
CN1CCN(CCCNC(=O)c2cc3c(-c4ccc(Cl)cc4)nn(C)c3s2)CC1	0% (inactive)
Cc1ccc(-c2cc(-c3cccs3)[nH]n2)c(O)c1	20%
COc1ccccc1NC(=O)c1ccc(C(=O)Nc2ccccc2OC)nc1	0% (inactive)
CN(C)c1nc(N)nc(-c2nc3ccccc3s2)n1	44%
COc1cc2ccccc2cc1C(=O)Nc1ccc(C)cc1	40%
Cn1c(N)c(C(=O)Nc2ccccc2F)sc1=S	5% (inactive)
COc1ccc(NC(=O)c2cccc3c(Br)cccc23)cc1	31%
CCOC(=O)Cc1cc(-c2ccc(O)cc2)nc2ccc3ccccc3c12	28%
CCOc1ccc(-c2cc(C)n3nc(C(N)=O)cc3n2)cc1	0% (inactive)
Cc1nnc(N2C(=O)c3cccc4c([N+](=O)[O-])ccc(c34)C2=O)s1	0% (inactive)
CCC(=O)Nc1cc(OC)c(NC(=O)c2ccccc2)cc1OC	1% (inactive)
Cc1c(-c2ccn[nH]2)cc(NC(=O)c2ccc(Cl)cc2)c(=O)n1N	1% (inactive)
O=C1c2ccccc2-c2nc3ccccc3nc21	34%
COc1ccccc1NC(=O)c1ccc2c(c1)nnn2C	0% (inactive)
Cc1cc(Nc2ccc(Br)cc2)n2nc(C)nc2n1	0% (inactive)
Cn1c(C(=O)N2CCC(C(N)=O)CC2)cc2cc(Cl)ccc21	4% (inactive)
CCOc1ccc(NC(=O)c2cc3ccccc3cc2OC)cc1	5.3% (inactive)

Compound	inhibition
Cc1csc(SCC(=O)Nc2ccc(Cl)cn2)n1	0% (inactive)
COc1ccc(C(=O)Nc2cc(OC)c(NC(=O)c3ccco3)cc2OC)cc1	0% (inactive)
O=C(CN1CCOCC1)Nc1nc2ccc([N+](=O)[O-])cc2s1	11% (inactive)
CC(=O)c1ccc(NC(=O)c2cc(Cl)nc3ccccc23)cc1	2% (inactive)
O=C(Nc1ccon1)c1cnc2sccn2c1=O	34%
Cc1ccc(Nc2ncccc2C(N)=O)cc1	24%
COC(=O)c1ccccc1NC(=O)Cn1ccnc1	3% (inactive)
Cc1nc(N)nc(Nc2ccc(Cl)cc2)c1Br	7% (inactive)
COc1ccccc1C(=O)Nc1ccc(N2CCCCC2)cc1	47%
COc1ccc(Cl)cc1C(=O)Nc1ccc(N(C)C(C)=O)cc1	2% (inactive)
CCOc1ccccc1NC(=O)c1ccc2nccnc2c1	8% (inactive)
CCCC(=O)Nc1nn(C)c2nc3cc(C)ccc3cc12	0% (inactive)
O=C(Nc1cccc(Cl)c1)c1cccnn1	2% (inactive)
Cc1ccccc1-c1nc(-c2cccnc2)no1	22%
COc1ccccc1NC(=O)Nc1cccnc1	3% (inactive)
COc1cc2c(cc1NC(=O)Nc1ccc(C)cc1)oc1ccccc12	5% (inactive)
